aSyn UTR inh = MLPCN primary screen, SNCA 5' untranslated region; 0.82% of 300,000 active; alpha-synuclein 5'UTR reporter, inhibitor activity; inhibition, % (tested at 7.5 µM); in the data active means inhibition above about 60%; inconclusive means no clear call, values can overlap the other calls;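 further: H4 neuroglioblastoma cells stably carrying SNCA 5'UTR luciferase fusion; 0% = DMSO wells and 100% = positive control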
SKKanGAS inh = SKKanGAS growth inhibition; S. pyogenes SKKanGAS, kanamycin growth, BacTiter-Glo, 6 h; inhibition, % at 7.5 µM; 1.3% of 300,000 active; AID 1662;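 active means mean replicate score, as percent of positive control median, at least 50; inconclusive means mean below 50 but one replicate at or above 50; inactive means mean and every replicate below 50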;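 further: strain carries kanamycin resistance gene driven by streptokinase promoter and grows in 40 µg/ml kanamycin; loss of luminescence reflects streptokinase promoter inhibition or plain growth inhibition; 0% = median of DMSO wells and 100% = positive control at its reference dose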
CSC inhib = blocks cancer stem cells; cancer stem cell-like cells viability, luminescence; inhibition, % at 7.5 µM; 1.1% of 300,000 active; AID 2717; in the data active means inhibition above about 75%; inconclusive means no clear call, values can overlap the other calls; tested in HMLE shEcad cells
T cruzi inh = T. cruzi replication inhibition. inhibition, % (test concentration not listed). T. cruzi beta-gal in NIH3T3, luminescence, 90 h. 1.4% of 300,000 active. AID 1885;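 active means mean inhibition across valid replicates above about 55%, limit read from the data; inconclusive means mean below that limit but half or more replicates reach it; inactive means mean below it, under half of replicates reach it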;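 further: signal also drops with host cell toxicity which is not excluded here; 0% = plate median of DMSO wells and 100% = zero luminescence signal; higher percent means less beta-gal luminescence so fewer parasites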
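Test system: β-gal T. cruzi (Tulahuen C4) inside NIH/3T3 cells / Quantity: 5,000 cells/well / Measured by: luminescence from GalScreen with 0.05% NP40, read after 60 min / Medium: DMEM plus 2% FBS / Measure: parasite load inhibition, % / Reagent: Tulahuen C4 trypomastigotes, 5000/well / Schedule: co-culture of at least 90 h after 3 h attachment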
Mdm2 MdmX PPI = disrupts the human Mdm2-MdmX interaction. O15151+Q00987. SaOS-2 split-luciferase Mdm2/MdmX complementation, luminescence. inhibition, % at 8 µM. 3% of 330,000 active;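 active means inhibition of at least 50% at 8 µM in the primary screen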
* marks the source's active call; other numbers are inactive results; ? = inconclusive; nt = no result given. An excerpt weighted towards active compounds, which were near 5.4% of everything screened.

SMILES	aSyn UTR inh	SKKanGAS inh	CSC inhib	T cruzi inh	Mdm2 MdmX PPI
CCOC(=O)N1CCN(S(=O)(=O)c2ccc(C(=O)N(CCCN(C)C)c3nc4cc(OC)ccc4s3)cc2)CC1	-53	21	-2	68*	1
CCC(=O)O[C@@H]1CC(=O)O[C@H](C)CC=CC=C[C@@H](O)[C@H](C)C[C@H](CC=O)[C@H](O[C@H]2O[C@H](C)[C@@H](O[C@H]3C[C@@](C)(O)[C@@H](OC(=O)CC)[C@H](C)O3)[C@H](N(C)C)[C@H]2O)[C@H]1OC	-12	110*	nt	-1	nt
COc1cc(-c2nc3ccccc3s2)ccc1O	-222	2	21	-16	-121
COc1ccc(CNC(=O)C2CCCN(Cc3nc(-c4cccc(C)c4)oc3C)C2)cc1 (configuration not stated)	14	2	-5	56*	26
O=[N+]([O-])c1cc(CN2CCCC2)c2cccnc2c1O	nt	nt	34	nt	nt
CC(C)n1cnc2c(NCc3ccccc3)nc(NCc3ccccc3)nc21	28	90*	12	34	21
COc1ccc(OCC(=O)NCCCCCCNC(=O)COc2ccc(OC)cc2)cc1	10	-6	0	5	22
CN1CCC(NC(=O)Nc2cccc(C(F)(F)F)c2)CC1	nt	4	-28	nt	-18
COc1cc(/C=C/c2ccc3cccc(OC)c3n2)c(O)c([N+](=O)[O-])c1	-31	2	2	-17	43
O=c1c(C(c2ccccc2)c2c(O)sc3ccccc3c2=O)c(O)sc2ccccc12	-21	97*	88*	-11	36
Cc1ccc(-c2cc(C(F)F)n3ncc(C(=O)N4CCc5ccccc5C4)c3n2)cc1	-33	-2	42	58*	9
COc1ccc(N2CCN(Cc3nc(N)nc(Nc4ccc(C)c(Cl)c4)n3)CC2)cc1	51	74*	3	-15	44
Cn1c(Cc2cccs2)nnc1SCC(=O)Nc1ccc(C(N)=O)cc1	1	-8	-16	-6	6
Cc1ccc2oc(-c3cc(NC(=O)c4ncn[nH]4)ccc3O)nc2c1	-45	-1	23	-36	1
C#CCOCCOCCOCCNc1nc(N2CCN(C(=O)CCCCCCCCCCNC(=O)[C@H](CCCCN)n3cc(CCO)nn3)CC2)nc(N2CCN(C(=O)CCCCCCCCCCNC(=O)[C@H](CCCN=C(N)N)n3cc(C[C@@H](C)CC)nn3)CC2)n1	nt	nt	135*	nt	11
COc1ccc([C@H]2CC(=O)C=C(c3ccc4ncccc4c3)C2)cc1	nt	nt	47	nt	19
CC(=O)Oc1ccc(-c2csc(Nc3cccc(C)n3)n2)cc1	-250	-3	79*	43	-143
Cc1ccccc1S(=O)(=O)Cc1ccc(C(=O)NCCN2CCN(Cc3ccccc3)CC2)o1	-8	-12	-3	61*	25
O=C(O)CN1C(=O)/C(=C/c2ccccc2Cl)Oc2ccccc21	6	-23	-24	-16	-9
CC1(C)C2CC[C@]3(C)C(CC=C4[C@@H]5C[C@@](C)(CO)[C@@H](O)C[C@]56C[C@@H](OC6=O)[C@]43C)[C@@]2(C)CC[C@@H]1O (some centres not stated)	-28	2	-14	-8	6
COc1ccc(CCC(=O)N2CCN(C3CCCCC3)CC2)cc1	19	0	-7	62*	4
COc1ccc(C2CC(=O)C3=C(C2)Nc2ncnn2C3c2ccccc2C)c(OC)c1 (configuration not stated)	18	21	nt	61*	-2
CCC(CC)=NNc1cccc([N+](=O)[O-])c1	-40	5	14	4	-19
O=C(OCc1ccc([N+](=O)[O-])cc1)c1cc([N+](=O)[O-])ccc1N1CCOCC1	11	0	14	17	35
CC(=O)NCCC(=O)Nc1nc(-c2ccc3ccccc3c2)cs1	-52	-3	nt	60*	36
SMILES	aSyn UTR inh	SKKanGAS inh	CSC inhib	T cruzi inh	Mdm2 MdmX PPI
CS(=O)(=O)Nc1cccc2[nH]ncc12	35	10	2	7	7
CCOC(=O)N1CCN(C(=O)c2ccc3c(c2)N=C(CC)c2cc(C)ccc2S3)CC1	5	9	3	6	12
COc1cccc(C(=O)Nc2nnc(-c3ccc(F)cc3)o2)c1	-8	91*	24	-2	36
CCOc1ccc(N(C)c2ccc(/C=C3/SC(=S)NC3=O)cc2)cc1	7	65*	97*	6	24
Oc1ccc(-c2csc(Nc3ccccn3)n2)c(O)c1	-134	1	103*	6	-89
O=c1[nH]c(-c2ccccn2)nc(C(F)(F)F)c1Br	44	12	20	66*	35
COc1ccccc1NC(=O)c1cc2cc(Br)ccc2cc1O	-3	53*	106*	0	nt
COc1ccc(-c2cc(C(=O)NCc3ccco3)c3ccccc3n2)cc1OC	-20	2	nt	7	-12
COc1ccccc1NC(=O)C(C)OC(=O)CSCC(=O)Nc1cc(C)on1 (configuration not stated)	nt	nt	-3	nt	0
Cc1ccc(O)c(NC(=O)c2cc([N+](=O)[O-])ccc2Cl)c1	-62	-11	21	-15	26
COC(=O)c1ccccc1NC(=O)c1cc(-c2ccco2)on1	-3	-5	7	-5	-6
CC(NC(=O)OCc1ccccc1)C(=O)NCC(=O)NC(Cc1ccc(OC(C)(C)C)cc1)C(=O)OC(C)(C)C (configuration not stated)	4	-2	-12	13	-24
CC1CCN(S(=O)(=O)c2ccc(NC(=O)c3ccccc3F)cc2)CC1	-11	1	-2	-1	5
O=C(CCC1CCCN(C(=O)C2=CCCCC2)C1)N1CCN(c2ccccn2)CC1 (configuration not stated)	-3	-8	-19	19	-6
CCC(C)Sc1cccc(-c2nc3cc(C)ccn3c2NCc2ccccc2)c1 (configuration not stated)	-26	40	123*	16	-23
CN(c1ccccc1)S(=O)(=O)c1cccc(NC(=O)C2=NN(c3ccccc3)C(=O)CC2)c1	nt	nt	22	nt	16
CC/C(=N/NC(=O)c1ccc2c(c1)OCO2)c1ccccc1O	33	7	nt	18	47
NC(=O)c1cc2c3ccccc3ccn2c1-c1ccccc1	113*	10	53	-15	nt
COc1cccc2sc(=NC(=O)CCS(=O)(=O)c3ccc(C)cc3)n(C)c12	20	-2	-1	22	26
CN(CC(=O)Nc1ccc(Cl)c(C(F)(F)F)c1)C(=O)c1ccc(N2CCOCC2)c([N+](=O)[O-])c1	18	-5	17	19	38
Cc1[nH]n2c(=O)c3c(nc2c1-c1ccc(F)cc1)CCCC3	11	5	6	74*	26
CC(=O)Nc1ccc(S(=O)(=O)NC2=C(N3CCN(C)CC3)C(=O)c3ccccc3C2=O)cc1	71*	6	7	14	27
COCc1cc(=O)[nH]c(Nc2nc(C)c3ccccc3n2)n1	-36	20	9	-1	25
Cc1ccc(NC(=O)/C=C/c2ccc3c(c2)OCO3)nc1	-109	-8	110*	-9	-241
Cc1cc(C)c2c(=O)n(CC(=O)Nc3cccc(Cl)c3C)sc2n1	10	-2	-2	58*	2
CCc1ccc2c(Cl)c(C(=O)N/N=C/c3c[nH]c4ccccc34)sc2c1	12	69*	62	12	46

Screening results (PubChem BioAssay)
